Measurements from article PMC6510378 (Clinical and Translational Science, 2019).

How the values were obtained:
[1] = test system: hypothalamic‐pituitary‐adrenal (HPA) axis; assay: HPA axis endocrine markers; type: in vivo, human
Method in brief: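 Healthy young non-Japanese adults, open-label low-dose part. 0.7 or 2 mg was given as a single oral dose on day 1, then after a 6-day washout once daily. 0.4 mg was given once daily on days 1–14. 0.2 mg followed a 3 mg loading dose on day 1, days 2–14. Baseline urine endocrine markers were taken day –1. Urine cortisol came from first morning void. ACTH and DHEA-s were plasma. Follow-up sampling ran days 16–21 and day 28.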

[2] = 4-week toxicology; type: in vivo; settings: 4-week toxicology data, most sensitive species (rat)
[3] = biological target: human 11β‐HSD1; settings: competitive binding; ref Internal study reports 3662‐PH‐0001 and 3662‐PH‐0001‐0004; cited from earlier work
[4] = Safety and tolerability, MAD study; type: in vivo, human; settings: for Any TEAE / Drug-related TEAE / Number of TEAEs / Number of drug-related TEAEs / TEAE: Constipation / TEAE: Gastrointestinal disorders / TEAE: General disorders and administration site conditions / TEAE: Headache / TEAE: Medical device site reaction / TEAE: Nervous system disorders / TEAE: Skin and subcutaneous tissue disorders: MAD study
Method in brief: (§1)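 Safety was assessed from treatment-emergent adverse events: nature, frequency, severity, onset/offset and relatedness to study drug, coded by MedDRA system organ class. Also assessed were haematology, serum chemistry, urinalysis, physical examination with vital signs, and ECGs. CNS scales used were Bond and Lader VAS, ARCI-49 and Profile of Mood States. Data were summarized descriptively.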

[5] = Safety and tolerability, SAD study; type: in vivo, human
Method in brief: as §1

[6] = test system: 11β‐HSD2; settings: at concentrations < 3,000 nM; ref Internal study reports 3662‐PH‐0001 and 3662‐PH‐0001‐0004; cited from earlier work
[7] = mice, available in vivo pharmacology data; cited from earlier work
[8] = biological target: 11β‐HSD1 (Homo sapiens, UniProt P28845); assay: Urine 11β-HSD1 activity; type: in vivo
Method in brief: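 Hepatic 11β-HSD1 activity was taken as the urinary ratio of (5α + 5β)-tetrahydrocortisol to tetrahydrocortisone. In the single-dose study, urine was collected predose to 72 h. In the high-dose multiple-dose part, cumulative amounts excreted were measured on days 1 and 18. In the low-dose part, first morning void samples were used, with baseline on day –1 and follow-up through days 16–21 and day 28.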

[9] = Urine PK, 10-mg, 20-mg and 50-mg cohorts; type: in vivo, human; settings: parent ASP3662
Method in brief: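 Urine drug concentration was measured by validated HPLC-MS/MS. Subjects were healthy young Japanese, young non-Japanese and elderly non-Japanese adults given oral doses of 10, 20 or 50 mg: single dose day 1, 4-day washout, then once daily on days 5–18. Dosing was fasted on PK days.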

11β‐HSD1, sequence (P28845 whole entry): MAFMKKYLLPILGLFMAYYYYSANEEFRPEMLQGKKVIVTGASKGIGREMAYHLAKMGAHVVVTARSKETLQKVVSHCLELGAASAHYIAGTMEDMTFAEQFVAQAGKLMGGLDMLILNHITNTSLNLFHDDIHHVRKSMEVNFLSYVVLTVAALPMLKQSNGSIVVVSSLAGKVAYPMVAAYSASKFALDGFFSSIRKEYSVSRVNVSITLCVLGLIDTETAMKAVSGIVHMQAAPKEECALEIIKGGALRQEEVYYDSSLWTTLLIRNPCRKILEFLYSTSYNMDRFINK

## Cn1c(-c2ccc(C(N)=O)cc2F)nnc1C(C)(C)Oc1c(F)cc(Cl)cc1F [ASP3662]
[1]; MAD part 2, low dose
  effects on ACTH, DHEA‐s and 24‐hour total urine glucocorticoids: activation of the HPA axis
[1]; despite full 11β‐HSD1 inhibition, part 2 low dose
  effect on urine cortisol levels: no significant effects
[2]
  maximum recommended starting dose derived from the no observed adverse effect level: 10 mg
[3]
  Ki: 5.3 nM
[4]; MAD part 2, 0.2 mg
  subjects with TEAE headache: 2 n
[4]; MAD part 2, 0.4 mg
  subjects with TEAE headache: 1 n
[4]; MAD part 2, 0.7 mg
  subjects with TEAE headache: 1 n
[4]; MAD part 2, 2 mg
  subjects with TEAE headache: 1 n
[4]; 10 mg, n=8
  Any TEAE: 3 (37.5) n (%)
  Drug-related TEAE: 2 (25.0) n (%)
  Number of TEAEs: 3
  Number of drug-related TEAEs: 2
  TEAE: Constipation: 0 n (%)
  TEAE: Gastrointestinal disorders: 0 n (%)
  TEAE: General disorders and administration site conditions: 0 n (%)
  TEAE: Headache: 0 n (%)
  TEAE: Medical device site reaction: 0 n (%)
  TEAE: Nervous system disorders: 0 n (%)
  TEAE: Skin and subcutaneous tissue disorders: 1 (12.5) n (%)
[4]; 20 mg, n=25
  Any TEAE: 14 (56.0) n (%)
  Drug-related TEAE: 9 (36.0) n (%)
  Number of TEAEs: 21
  Number of drug-related TEAEs: 12
  TEAE: Constipation: 1 (4.0) n (%)
  TEAE: Gastrointestinal disorders: 1 (4.0) n (%)
  TEAE: General disorders and administration site conditions: 3 (12.0) n (%)
  TEAE: Headache: 5 (20.0) n (%)
  TEAE: Medical device site reaction: 2 (8.0) n (%)
  TEAE: Nervous system disorders: 9 (36.0) n (%)
  TEAE: Skin and subcutaneous tissue disorders: 0 n (%)
[4]; 50 mg, n=16
  Any TEAE: 6 (37.5) n (%)
  Drug-related TEAE: 4 (25.0) n (%)
  Number of TEAEs: 12
  Number of drug-related TEAEs: 6
  TEAE: Constipation: 2 (12.5) n (%)
  TEAE: Gastrointestinal disorders: 2 (12.5) n (%)
  TEAE: General disorders and administration site conditions: 1 (6.3) n (%)
  TEAE: Headache: 3 (18.8) n (%)
  TEAE: Medical device site reaction: 1 (6.3) n (%)
  TEAE: Nervous system disorders: 3 (18.8) n (%)
  TEAE: Skin and subcutaneous tissue disorders: 2 (12.5) n (%)
[4]; ASP3662 total (10-50 mg), n=49
  Any TEAE: 23 (46.9) n (%)
  Drug-related TEAE: 15 (30.6) n (%)
  Number of TEAEs: 36
  Number of drug-related TEAEs: 20
  TEAE: Constipation: 3 (6.1) n (%)
  TEAE: Gastrointestinal disorders: 3 (6.1) n (%)
  TEAE: General disorders and administration site conditions: 4 (8.2) n (%)
  TEAE: Headache: 8 (16.3) n (%)
  TEAE: Medical device site reaction: 3 (6.1) n (%)
  TEAE: Nervous system disorders: 12 (24.5) n (%)
  TEAE: Skin and subcutaneous tissue disorders: 3 (6.1) n (%)
[4]; both SAD and MAD studies
  deaths, TEAEs leading to discontinuation, serious or drug-related TEAEs: No deaths, TEAEs leading to discontinuation, serious TEAEs
[4]; elderly subjects who received ASP3662
  potentially clinically significant orthostatic pulse rate measurements: 44.4%
[4]; multiple oral doses up to 50 mg for 14 days
  overall safety and tolerability: safe and well tolerated
[5]; after a single dose of 6 mg
  clinically relevant finding (vital signs): clinically significant orthostatic hypotension
[5]; single oral doses up to 60 mg
  overall safety and tolerability: safe and well tolerated
[6]
  inhibition of 11β‐HSD2: no inhibition
[7]
  minimal pharmacological active oral dose: 0.03 mg/kg
[8]; 16 days after discontinuation of multiple doses, even lowest dose 0.2 mg
  return of 11β‐HSD1 activity to baseline: incomplete
[8]; clinical PD data referred to in the dose rationale
  dose achieving full inhibition of peripheral 11β‐HSD1: 3 mg
[8]; multiple daily doses
  dose achieving full inhibition of 11β‐HSD1: ≥ 2 mg
[8]; nadir at doses of 2 mg and above
  11β‐HSD1 activity ratio at maximal inhibition: ~ 0.1 ratio
[9]
  amount recovered from urine: < 0.3 % of the administered dose
